From ChEMBL document CHEMBL4017482, “4-Connected azabicyclo[5.3.0]decane Smac mimetics-Zn2+ chelators as dual action antitumoral agents” (Bioorg Med Chem Lett, 2017)
Activity calls are given as the source filed them. The calls are words filed in the database; no cut-off is given here.

Experiments:
MDA-MB-231 [1] = assay: Induction of apoptosis in smac mimetic-sensitive human MDA-MB-231 cells assessed as increase in cleaved PARP level at 5 uM measured after 24 hrs by Western blot analysis; type: functional, cell-based
MDA-MB-231 [2] = assay: Cytotoxicity against human smac mimetic-sensitive human MDA-MB-231 cells after 24 hrs by CellTiter-Glo assay; settings: MDA-MB-231, 24 h
MDA-MB-453 [3] = assay: Induction of apoptosis in smac mimetic-resistant human MDA-MB-453 cells assessed as increase in cleaved PARP level at 5 uM measured after 24 hrs by Western blot analysis; type: functional, cell-based
MDA-MB-453 [4] = assay: Induction of apoptosis in smac mimetic-resistant human MDA-MB-453 cells assessed as increase in cleaved casapse-3 at 5 uM measured after 24 hrs by Western blot analysis; type: functional, cell-based
MDA-MB-453 [5] = assay: Cytotoxicity against human smac mimetic-sensitive human MDA-MB-453 cells after 24 hrs by CellTiter-Glo assay; settings: MDA-MB-453, 24 h
MDA-MB-231 [6] = assay: Induction of apoptosis in smac mimetic-sensitive human MDA-MB-231 cells assessed as increase in cleaved casapse-3 at 5 uM measured after 24 hrs by Western blot analysis; type: functional, cell-based
[7] = Metal chelating activity of compound assessed as 1:1 stoichiometry for compound-Zn2+ complex at 50 uM measured after 15 mins by spectrofluorimetric method; type: functional
How it was run: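 Compounds were titrated with Zn2+, and chelation was followed by fluorescence spectroscopy.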

[8] = target: E3 ubiquitin-protein ligase XIAP (Homo sapiens) (UniProt P98170); assay: Induction of XIAP degradation in smac mimetic-sensitive human MDA-MB-231 cells at 5 uM measured after 24 hrs by Western blot analysis
[9] = target: E3 ubiquitin-protein ligase XIAP (Homo sapiens) (UniProt P98170); assay: Induction of XIAP degradation in smac mimetic-resistant human MDA-MB-453 cells at 5 uM measured after 24 hrs by Western blot analysis

E3 ubiquitin-protein ligase XIAP (Homo sapiens), sequence (P98170 whole entry): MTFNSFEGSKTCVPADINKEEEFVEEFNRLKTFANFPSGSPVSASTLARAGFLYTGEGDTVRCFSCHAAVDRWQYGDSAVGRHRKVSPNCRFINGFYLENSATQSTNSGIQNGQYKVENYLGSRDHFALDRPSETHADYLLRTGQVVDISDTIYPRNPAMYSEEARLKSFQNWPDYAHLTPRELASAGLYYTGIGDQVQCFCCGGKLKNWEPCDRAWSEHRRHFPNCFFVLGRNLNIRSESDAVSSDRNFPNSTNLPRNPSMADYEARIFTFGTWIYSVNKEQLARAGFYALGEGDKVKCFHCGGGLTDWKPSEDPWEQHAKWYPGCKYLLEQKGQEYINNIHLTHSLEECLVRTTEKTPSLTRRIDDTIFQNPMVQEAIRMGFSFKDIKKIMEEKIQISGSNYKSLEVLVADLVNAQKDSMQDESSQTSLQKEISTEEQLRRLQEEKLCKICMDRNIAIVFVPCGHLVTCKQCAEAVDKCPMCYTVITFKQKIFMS

Row | SMILES | Activity (MDA-MB-231 [1]) | IC50 (MDA-MB-231 [2]) | Activity (MDA-MB-453 [3]) | Activity (MDA-MB-453 [4]) | IC50 (MDA-MB-453 [5]) | Activity (MDA-MB-231 [6]) | Activity [7] | Activity [8] | Activity [9]
1 | CC[C@H](NC)C(=O)N[C@@H]1C(=O)N2[C@@H](CC[C@@H]1CNC(=O)CN(Cc1ccccn1)Cc1ccccn1)CC[C@H]2C(=O)NC(c1ccccc1)c1ccccc1 | Active | 6.5 µM | inactive | inactive | > 25 µM | Active | Active | inactive | –
2 | CC[C@H](NC)C(=O)N[C@@H]1C(=O)N2[C@@H](CC[C@@H]1CNC(=O)c1ccccc1)CC[C@H]2C(=O)N[C@H](C(=O)NCCN(Cc1ccccn1)Cc1ccccn1)c1ccccc1 | – | – | – | – | – | – | – | inactive | inactive
3 | CC[C@H](NC)C(=O)N[C@@H]1C(=O)N2[C@@H](CC[C@@H]1CNC(=O)CCNC(=O)CN(Cc1ccccn1)Cc1ccccn1)CC[C@H]2C(=O)NC(c1ccccc1)c1ccccc1 | inactive | > 25 µM | inactive | inactive | > 25 µM | inactive | Active | inactive | –
4 | CC[C@H](NC)C(=O)N[C@@H]1C(=O)N2[C@@H](CC[C@@H]1CNC(=O)c1ccccc1)CC[C@H]2C(=O)NC(c1ccccc1)c1ccccc1 | Active | 4.1 µM | – | – | > 25 µM | Active | – | inactive | inactive
5 | CC[C@H](NC)C(=O)N[C@@H]1C(=O)N2[C@@H](CC[C@@H]1CNC(=O)CCCCCCCCCCNC(=O)CN(Cc1ccccn1)Cc1ccccn1)CC[C@H]2C(=O)NC(c1ccccc1)c1ccccc1 | Active | 0.97 µM | inactive | inactive | > 25 µM | Active | Active | Active | inactive
6 | CC[C@H](NC)C(=O)N[C@@H]1C(=O)N2[C@@H](CC[C@@H]1CNC(=O)COCCOCCNC(=O)CN(Cc1ccccn1)Cc1ccccn1)CC[C@H]2C(=O)NC(c1ccccc1)c1ccccc1 | inactive | > 25 µM | inactive | inactive | > 25 µM | inactive | Active | inactive | Active
